Source: ChEMBL document CHEMBL3734675, “Synthesis, antimycobacterial and antibacterial activity of fluoroquinolone derivatives containing an 3-alkoxyimino-4-(cyclopropylanimo)methylpyrrolidine moiety” (2015)
Values after ≈ are worked out from the molar mass of the structure shown.

Tests used:
Type in all cases: functional
[1] = system: Staphylococcus epidermidis; test: Antibacterial activity against methicillin-resistant Staphylococcus epidermidis 14-22 after 18 to 24 hrs by two-fold serial dilution method
Summary of the method: (§1)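 Agar media, standard twofold serial dilution. MIC is the lowest concentration giving complete inhibition of bacterial growth after incubation at 35 °C for 18–24 h. Ciprofloxacin and levofloxacin were run as comparators.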

Klebsiella pneumoniae [2] = test: Antibacterial activity against Klebsiella pneumoniae 14-4 after 18 to 24 hrs by two-fold serial dilution method
Summary of the method: (§2)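 Twofold serial dilution in agar media against Gram-positive and Gram-negative strains. Plates incubated at 35 °C for 18–24 h. MIC read as the lowest compound concentration giving complete inhibition of bacterial growth.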

Staphylococcus aureus [3] = test: Antibacterial activity against methicillin-sensitive Staphylococcus aureus 14-1 after 18 to 24 hrs by two-fold serial dilution method; summary of the method: as §2
[4] = system: Mycobacterium tuberculosis; test: Antimycobacterial activity against Mycobacterium tuberculosis H37Rv ATCC 27294 incubated for 7 days by microplate Alamar Blue assay; details: H37Rv ATCC 27294, 168 h
Summary of the method: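 Fluorescence read-out. MIC is the lowest concentration that reduces fluorescence by at least 90% relative to the mean of replicate bacterium-only controls. Isoniazid and rifampicin were included as reference drugs.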

Enterococcus faecium [5] = test: Antibacterial activity against Enterococcus faecium 14-2 after 18 to 24 hrs by two-fold serial dilution method; summary of the method: as §2
Escherichia coli [6] = test: Antibacterial activity against Escherichia coli ATCC 25922 after 18 to 24 hrs by two-fold serial dilution method; summary of the method: as §2
Staphylococcus aureus [7] = test: Antibacterial activity against methicillin-resistant Staphylococcus aureus 14-4 after 18 to 24 hrs by two-fold serial dilution method; summary of the method: as §1
[8] = system: Staphylococcus epidermidis; test: Antibacterial activity against methicillin-resistant Staphylococcus epidermidis 14-21 after 18 to 24 hrs by two-fold serial dilution method; summary of the method: as §1
Enterococcus faecalis [9] = test: Antibacterial activity against Enterococcus faecalis 14-1 after 18 to 24 hrs by two-fold serial dilution method; summary of the method: as §2
Streptococcus pneumoniae = test: Antibacterial activity against methicillin-resistant Streptococcus pneumoniae ATCC 19615 after 18 to 24 hrs by two-fold serial dilution method; summary of the method: as §1
Klebsiella pneumoniae [10] = test: Antibacterial activity against extended-spectrum beta-lactamase producing Klebsiella pneumoniae 14-18 after 18 to 24 hrs by two-fold serial dilution method; summary of the method: as §2
Escherichia coli [11] = test: Antibacterial activity against Escherichia coli 14-1 after 18 to 24 hrs by two-fold serial dilution method; summary of the method: as §2
Klebsiella pneumoniae [12] = test: Antibacterial activity against extended-spectrum beta-lactamase producing Klebsiella pneumoniae 14-17 after 18 to 24 hrs by two-fold serial dilution method; summary of the method: as §2
Pseudomonas aeruginosa [13] = test: Antibacterial activity against Pseudomonas aeruginosa 14-15 after 18 to 24 hrs by two-fold serial dilution method; summary of the method: as §2
Pseudomonas aeruginosa [14] = test: Antibacterial activity against Pseudomonas aeruginosa 14-14 after 18 to 24 hrs by two-fold serial dilution method; summary of the method: as §2
Klebsiella pneumoniae [15] = test: Antibacterial activity against Klebsiella pneumoniae 14-3 after 18 to 24 hrs by two-fold serial dilution method; summary of the method: as §2
Pseudomonas aeruginosa [16] = test: Antibacterial activity against Pseudomonas aeruginosa 14-9 after 18 to 24 hrs by two-fold serial dilution method; summary of the method: as §2
Klebsiella pneumoniae [17] = test: Antibacterial activity against Klebsiella pneumoniae 14-2 after 18 to 24 hrs by two-fold serial dilution method; summary of the method: as §2
Pseudomonas aeruginosa [18] = test: Antibacterial activity against Pseudomonas aeruginosa 14-16 after 18 to 24 hrs by two-fold serial dilution method; summary of the method: as §2
[19] = system: Staphylococcus epidermidis; test: Antibacterial activity against methicillin-resistant Staphylococcus epidermidis 14-39 after 18 to 24 hrs by two-fold serial dilution method; summary of the method: as §1
Staphylococcus aureus [20] = test: Antibacterial activity against methicillin-resistant Staphylococcus aureus 14-5 after 18 to 24 hrs by two-fold serial dilution method; summary of the method: as §1
Klebsiella pneumoniae [21] = test: Antibacterial activity against extended-spectrum beta-lactamase producing Klebsiella pneumoniae 14-19 after 18 to 24 hrs by two-fold serial dilution method; summary of the method: as §2
Escherichia coli [22] = test: Antibacterial activity against extended-spectrum beta-lactamase producing Escherichia coli 14-1 after 18 to 24 hrs by two-fold serial dilution method; summary of the method: as §2
[23] = system: Staphylococcus epidermidis; test: Antibacterial activity against methicillin-sensitive Staphylococcus epidermidis 14-2 after 18 to 24 hrs by two-fold serial dilution method; summary of the method: as §2
Enterococcus faecalis [24] = test: Antibacterial activity against Enterococcus faecalis 14-2 after 18 to 24 hrs by two-fold serial dilution method; summary of the method: as §2
[25] = system: Staphylococcus epidermidis; test: Antibacterial activity against methicillin-resistant Staphylococcus epidermidis 14-37 after 18 to 24 hrs by two-fold serial dilution method; summary of the method: as §1
Pseudomonas aeruginosa [26] = test: Antibacterial activity against Pseudomonas aeruginosa ATCC 27853 after 18 to 24 hrs by two-fold serial dilution method; summary of the method: as §2
Enterococcus faecium [27] = test: Antibacterial activity against Enterococcus faecium 14-5 after 18 to 24 hrs by two-fold serial dilution method; summary of the method: as §2
Staphylococcus aureus [28] = test: Antibacterial activity against methicillin-sensitive Staphylococcus aureus 14-3 after 18 to 24 hrs by two-fold serial dilution method; summary of the method: as §2
Escherichia coli [29] = test: Antibacterial activity against extended-spectrum beta-lactamase producing Escherichia coli 14-2 after 18 to 24 hrs by two-fold serial dilution method; summary of the method: as §2
Klebsiella pneumoniae [30] = test: Antibacterial activity against Klebsiella pneumoniae 14-1 after 18 to 24 hrs by two-fold serial dilution method; summary of the method: as §2
Enterococcus faecium [31] = test: Antibacterial activity against Enterococcus faecium 14-6 after 18 to 24 hrs by two-fold serial dilution method; summary of the method: as §2
Staphylococcus aureus [32] = test: Antibacterial activity against Staphylococcus aureus CMCC 26003 after 18 to 24 hrs by two-fold serial dilution method; summary of the method: as §2
Staphylococcus aureus [33] = test: Antibacterial activity against methicillin-sensitive Staphylococcus aureus 14-4 after 18 to 24 hrs by two-fold serial dilution method; summary of the method: as §2
Escherichia coli [34] = test: Antibacterial activity against Escherichia coli 14-2 after 18 to 24 hrs by two-fold serial dilution method; summary of the method: as §2

SMILES	MIC [1] [µg/mL]	MIC (Klebsiella pneumoniae [2]) [µg/mL]	MIC (Staphylococcus aureus [3]) [µg/mL]	MIC90 [4] [µg/mL]	MIC (Enterococcus faecium [5]) [µg/mL]	MIC (Escherichia coli [6]) [µg/mL]	MIC (Staphylococcus aureus [7]) [µg/mL]	MIC [8] [µg/mL]	MIC (Enterococcus faecalis [9]) [µg/mL]	MIC (Streptococcus pneumoniae) [µg/mL]	MIC (Klebsiella pneumoniae [10]) [µg/mL]	MIC (Escherichia coli [11]) [µg/mL]	MIC (Klebsiella pneumoniae [12]) [µg/mL]	MIC (Pseudomonas aeruginosa [13]) [µg/mL]	MIC (Pseudomonas aeruginosa [14]) [µg/mL]	MIC (Klebsiella pneumoniae [15]) [µg/mL]	MIC (Pseudomonas aeruginosa [16]) [µg/mL]	MIC (Klebsiella pneumoniae [17]) [µg/mL]	MIC (Pseudomonas aeruginosa [18]) [µg/mL]	MIC [19] [µg/mL]	further results
CCO/N=C1/CN(c2nc3c(cc2F)c(=O)c(C(=O)O)cn3-c2nc(N)c(F)cc2F)CC1CNC1CC1 (stereo not given)	32 (≈ 60.2 µM)	> 128	16 (≈ 30.1 µM)	22 (≈ 41.4 µM)	64 (≈ 120 µM)	4 (≈ 7.53 µM)	64 (≈ 120 µM)	128 (≈ 241 µM)	128 (≈ 241 µM)	16 (≈ 30.1 µM)	128 (≈ 241 µM)	> 128	128 (≈ 241 µM)	128 (≈ 241 µM)	128 (≈ 241 µM)	128 (≈ 241 µM)	32 (≈ 60.2 µM)	64 (≈ 120 µM)	128 (≈ 241 µM)	64 (≈ 120 µM)	MIC (Staphylococcus aureus [20]): 8 µg/mL (≈ 15.1 µM); MIC (Klebsiella pneumoniae [21]): 128 µg/mL (≈ 241 µM); MIC (Escherichia coli [22]): 32 µg/mL (≈ 60.2 µM); MIC [23]: > 128 µg/mL; MIC (Enterococcus faecalis [24]): 4 µg/mL (≈ 7.53 µM); MIC [25]: 64 µg/mL (≈ 120 µM); MIC (Pseudomonas aeruginosa [26]): 32 µg/mL (≈ 60.2 µM); MIC (Enterococcus faecium [27]): 32 µg/mL (≈ 60.2 µM); MIC (Staphylococcus aureus [28]): 32 µg/mL (≈ 60.2 µM); MIC (Escherichia coli [29]): > 128 µg/mL; MIC (Klebsiella pneumoniae [30]): 64 µg/mL (≈ 120 µM); MIC (Enterococcus faecium [31]): 128 µg/mL (≈ 241 µM); MIC (Staphylococcus aureus [32]): 0.125 µg/mL (≈ 0.235 µM); MIC (Staphylococcus aureus [33]): 32 µg/mL (≈ 60.2 µM); MIC (Escherichia coli [34]): > 128 µg/mL
CC1(CNC2CC2)CN(c2nc3c(cc2F)c(=O)c(C(=O)O)cn3-c2nc(N)c(F)cc2F)C/C1=N/OCc1ccccc1 (stereo not given)	128 (≈ 211 µM)	> 128	16 (≈ 26.3 µM)	16 (≈ 26.3 µM)	32 (≈ 52.7 µM)	64 (≈ 105 µM)	16 (≈ 26.3 µM)	32 (≈ 52.7 µM)	32 (≈ 52.7 µM)	8 (≈ 13.2 µM)	> 128	> 128	> 128	128 (≈ 211 µM)	128 (≈ 211 µM)	128 (≈ 211 µM)	128 (≈ 211 µM)	> 128	> 128	128 (≈ 211 µM)	MIC (Staphylococcus aureus [20]): 32 µg/mL (≈ 52.7 µM); MIC (Klebsiella pneumoniae [21]): > 128 µg/mL; MIC (Escherichia coli [22]): > 128 µg/mL; MIC [23]: 64 µg/mL (≈ 105 µM); MIC (Enterococcus faecalis [24]): 16 µg/mL (≈ 26.3 µM); MIC [25]: 64 µg/mL (≈ 105 µM); MIC (Pseudomonas aeruginosa [26]): 128 µg/mL (≈ 211 µM); MIC (Enterococcus faecium [27]): > 128 µg/mL; MIC (Staphylococcus aureus [28]): 8 µg/mL (≈ 13.2 µM); MIC (Escherichia coli [29]): > 128 µg/mL; MIC (Klebsiella pneumoniae [30]): > 128 µg/mL; MIC (Enterococcus faecium [31]): 128 µg/mL (≈ 211 µM); MIC (Staphylococcus aureus [32]): 1 µg/mL (≈ 1.65 µM); MIC (Staphylococcus aureus [33]): 4 µg/mL (≈ 6.58 µM); MIC (Escherichia coli [34]): > 128 µg/mL
